{"source": "paper PMC3119721", "about": "(Biochemistry, 2011)", "molecules": {"B1": {"name": "PduO-type ATP-dependent cob(I)alamin adenosyltransferase (ATR) (Methylorubrum extorquens AM1) (protein)", "chain": "MVKLNRIYTRTGDQGTTGLANGERRSKADLRVEAYGTVDETNACIGLARLTAEPALDAMLARIQNDLFDLGADLATPPSDKPLGYEPLRIVPAQVQRLETEIDALNANIPPLKSFVLPGGSAAAAALHLARTVCRRAERLVVALSGVESEAISGEALQYLNRLSDFLFVASRAANRDGADDVLWVPGQNR"}}, "key": {"[1]": {"target": "PduO-type ATP-dependent cob(I)alamin adenosyltransferase (ATR) (Methylorubrum extorquens, UniProt C5AZG1, DEL180-190)", "assay": "isothermal titration calorimetry", "type": "binding", "how_it_was_run": "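Recombinant His-tagged M. extorquens ATR, D180X mutant, expressed in E. coli BL21(DE3) and Ni-NTA purified. 40–45 μM protein in 50 mM HEPES pH 8, 0.3 M KCl, 10 mM MgCl2, 5% glycerol at 4 °C, titrated with 45 aliquots of 1–2 mM ATP or AdoCbl. KA, ΔH° and ΔS° were obtained from two-site (ATP) or single-site (AdoCbl) fits, in triplicate.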"}, "[2]": {"system": "Nc1ncnc2c1ncn2[C@@H]1O[C@H](COP(=O)(O)OP(=O)(O)OP(=O)(O)O)[C@@H](O)[C@H]1O", "assay": "purified protein", "type": "biochemical, Methylorubrum extorquens", "settings": "printed as D180X; 55 μM HOCbl (reduced to cob(I)alamin), ATP 0.5-300 μM"}, "purified protein": {"substrate": "Nc1ncnc2c1ncn2[C@@H]1O[C@H](COP(=O)(O)OP(=O)(O)OP(=O)(O)O)[C@@H](O)[C@H]1O", "assay": "purified protein", "type": "biochemical, Methylorubrum extorquens", "settings": "apparent; 55 μM HOCbl (reduced to cob(I)alamin), ATP 0.5-300 μM"}}}
{"molecule": "Nc1ncnc2c1ncn2[C@@H]1O[C@H](COP(=O)(O)OP(=O)(O)OP(=O)(O)O)[C@@H](O)[C@H]1O", "note": "[ATP]", "values": [{"measurement": "Kd", "setting": "[1]", "value": "0.48 ± 0.02", "unit": "µM"}]}
{"molecule": "PduO-type ATP-dependent cob(I)alamin adenosyltransferase (ATR) (Methylorubrum extorquens AM1; DEL180-190)", "values": [{"measurement": "Km", "setting": "[2]", "value": "9.5 ± 1.2", "unit": "µM"}, {"measurement": "kcat", "setting": "[2]", "value": "(2.5 ± 0.1) × 10^−1 s^−1"}, {"measurement": "kcat/Km", "setting": "[2]", "value": "27000 ± 1000", "unit": "M⁻¹ s⁻¹"}]}
{"molecule": "B1", "values": [{"measurement": "Km", "setting": "purified protein", "value": "8.4 ± 1.4", "unit": "µM"}]}
